From ChEMBL document CHEMBL4706563, “Triphenylethylene analogues: Design, synthesis and evaluation of antitumor activity and topoisomerase inhibitors” (Eur J Med Chem, 2020)

How the values were obtained:
HL-60(TB) = experiment: Antiproliferative activity against human HL-60(TB) cells assessed as growth inhibition at 10 uM relative to control; type: functional; conditions: read-out: GI
U-251 = experiment: Antiproliferative activity against human U251 cells assessed as growth inhibition at 10 uM relative to control; type: functional; conditions: read-out: GI
In short: (§1)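 NCI 60 human tumour cell line panel screen. Compounds tested at a single dose and growth inhibition (%) determined for each line.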

LOX IMVI = experiment: Antiproliferative activity against human LOX IMVI cells assessed as growth inhibition at 10 uM relative to control; type: functional; conditions: read-out: GI
In short: (§2)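 Single-dose screen run by the US National Cancer Institute across its 60-human tumour cell line panel. Each compound was tested at one concentration. Percent growth inhibition was recorded for each cell line.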

[1] = Antiproliferative activity against human prostate cancer cells; type: functional; conditions: Prostate tumor cell line; for CC50: read-out: LC50 (the source's name)
Hs-578T = experiment: Antiproliferative activity against human Hs-578T cells assessed as growth inhibition at 10 uM relative to control; type: functional; conditions: read-out: GI; in short: as §2
MOLT-4 = experiment: Antiproliferative activity against human MOLT-4 cells assessed as growth inhibition at 10 uM relative to control; type: functional; conditions: read-out: GI; in short: as §2
CCRF-CEM = experiment: Antiproliferative activity against human CCRF-CEM cells assessed as growth inhibition at 10 uM relative to control; type: functional; conditions: read-out: GI; in short: as §2
PC-3 = experiment: Antiproliferative activity against human PC-3 cells assessed as growth inhibition at 10 uM relative to control; type: functional; conditions: read-out: GI; in short: as §2
OVCAR-3 = experiment: Antiproliferative activity against human OVCAR-3 cells assessed as growth inhibition at 10 uM relative to control; type: functional; conditions: read-out: GI; in short: as §2
OVCAR-8 = experiment: Antiproliferative activity against human OVCAR-8 cells assessed as growth inhibition at 10 uM relative to control; type: functional; conditions: read-out: GI; in short: as §2
UO-31 = experiment: Antiproliferative activity against human UO-31 cells assessed as growth inhibition at 10 uM relative to control; type: functional; conditions: read-out: GI; in short: as §1
M14 = experiment: Antiproliferative activity against human M14 cells assessed as growth inhibition at 10 uM relative to control; type: functional; conditions: read-out: GI; in short: as §2
COLO 205 = experiment: Antiproliferative activity against human COLO 205 cells assessed as growth inhibition at 10 uM relative to control; type: functional; conditions: read-out: GI; in short: as §2
EKVX = experiment: Antiproliferative activity against human EKVX cells assessed as growth inhibition at 10 uM relative to control; type: functional; conditions: read-out: GI; in short: as §2
NCI-H460 = experiment: Antiproliferative activity against human NCI-H460 cells assessed as growth inhibition at 10 uM relative to control; type: functional; conditions: read-out: GI; in short: as §2
SF-268 = experiment: Antiproliferative activity against human SF-268 cells assessed as growth inhibition at 10 uM relative to control; type: functional; conditions: read-out: GI; in short: as §2
NCI-H226 = experiment: Antiproliferative activity against human NCI-H226 cells assessed as growth inhibition at 10 uM relative to control; type: functional; conditions: read-out: GI; in short: as §2
UACC-257 = experiment: Antiproliferative activity against human UACC-257 cells assessed as growth inhibition at 10 uM relative to control; type: functional; conditions: read-out: GI; in short: as §1
NCI-H23 = experiment: Antiproliferative activity against human NCI-H23 cells assessed as growth inhibition at 10 uM relative to control; type: functional; conditions: read-out: GI; in short: as §2
Leukemia cell = experiment: Antiproliferative activity against human leukemia cells; type: functional
HEK293 [2] = experiment: Cytotoxicity against human HEK293 cells at 10^-6 M incubated for 24 hrs by MTT assay relative to control; type: cell-based; conditions: hek293, 24 h, 1 µM
In short: (§3)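 HEK293 cells grown in low-glucose DMEM with 10% FBS, glutamine, penicillin/streptomycin at 37 °C, 5% CO2. Cells exposed to compound at 10^-4 to 10^-8 M for 24 h at 37 °C. MTT from 5 mg/mL stock added for 4 h at 37 °C in dark. Formazan dissolved in DMSO and read at 570 nm. % toxicity calculated relative to medium-only control wells. Three experiments, each in triplicate.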

HEK293 [3] = experiment: Cytotoxicity against human HEK293 cells at 10^-8 M incubated for 24 hrs by MTT assay relative to control; type: cell-based; conditions: hek293, 24 h, 0.01 µM; in short: as §3
HEK293 [4] = experiment: Cytotoxicity against human HEK293 cells at 10^-7 M incubated for 24 hrs by MTT assay relative to control; type: cell-based; conditions: hek293, 24 h, 0.1 µM; in short: as §3
HEK293 [5] = experiment: Cytotoxicity against human HEK293 cells at 10^-5 M incubated for 24 hrs by MTT assay relative to control; type: cell-based; conditions: hek293, 24 h, 10 µM; in short: as §3
HEK293 [6] = experiment: Cytotoxicity against human HEK293 cells at 10^-4 M incubated for 24 hrs by MTT assay relative to control; type: cell-based; conditions: hek293, 24 h, 100 µM; in short: as §3
HEK293 [7] = experiment: Cytotoxicity against human HEK293 cells at 100 uM incubated for 24 hrs by MTT assay relative to control; type: cell-based; conditions: hek293, 24 h; in short: as §3

Compound: CC/C(=C(\c1ccccc1)c1ccc(OCCN(C)C)cc1)c1ccccc1 [TAMOXIFEN]
- inhibition of growth at 10 µM (HL-60(TB)): 60.4%
- inhibition of growth at 10 µM (U-251): 95.2%
- inhibition of growth at 10 µM (LOX IMVI): -43.9%
- GI50 [1]: 4.4 µM
- TGI [1]: 11.1 µM
- CC50 [1]: 233 µM
- inhibition of growth at 10 µM (Hs-578T): 39.5%
- inhibition of growth at 10 µM (MOLT-4): 66.7%
- inhibition of growth at 10 µM (CCRF-CEM): 65.4%
- inhibition of growth at 10 µM (PC-3): 65.6%
- inhibition of growth at 10 µM (OVCAR-3): 47.1%
- inhibition of growth at 10 µM (OVCAR-8): 39.5%
- inhibition of growth at 10 µM (UO-31): 59.7%
- inhibition of growth at 10 µM (M14): -75%
- inhibition of growth at 10 µM (COLO 205): -89%
- inhibition of growth at 10 µM (EKVX): 40%
- inhibition of growth at 10 µM (NCI-H460): 97.6%
- inhibition of growth at 10 µM (SF-268): 43.3%
- inhibition of growth at 10 µM (NCI-H226): 7.5%
- inhibition of growth at 10 µM (UACC-257): -64.3%
- inhibition of growth at 10 µM (NCI-H23): 39.7%
- GI50 (Leukemia cell): 2.08 µM
- TGI (Leukemia cell): 6.42 µM

Compound: C/C(=C(/c1ccccc1)c1ccc(OCC(O)CNCCN2CCOCC2)cc1)c1ccccc1 (configuration not stated)
- inhibition of growth at 10 µM (HL-60(TB)): 71%
- Activity (HEK293 [2]): 7.04%
- Activity (HEK293 [3]): 4.74%
- inhibition of growth at 10 µM (U-251): 67.4%
- inhibition of growth at 10 µM (LOX IMVI): 81.3%
- GI50 [1]: 3.57 µM
- TGI [1]: 13 µM
- CC50 [1]: 38.5 µM
- Activity (HEK293 [4]): 5.43%
- inhibition of growth at 10 µM (Hs-578T): 29.5%
- inhibition of growth at 10 µM (MOLT-4): 59%
- inhibition of growth at 10 µM (CCRF-CEM): 43.5%
- inhibition of growth at 10 µM (PC-3): 34.5%
- Activity (HEK293 [5]): 13.73%
- inhibition of growth at 10 µM (OVCAR-3): 22.1%
- inhibition of growth at 10 µM (OVCAR-8): 21.8%
- Activity (HEK293 [6]): 15.82%
- inhibition of growth at 10 µM (UO-31): 30.8%
- inhibition of growth at 10 µM (M14): 7.31%
- inhibition of growth at 10 µM (COLO 205): -64.5%
- inhibition of growth at 10 µM (EKVX): 17.2%
- inhibition of growth at 10 µM (NCI-H460): 82.4%
- inhibition of growth at 10 µM (NCI-H226): 3.88%
- inhibition of growth at 10 µM (UACC-257): -27.5%
- inhibition of growth at 10 µM (NCI-H23): 16.8%
- GI50 (Leukemia cell): 2.19 µM
- LC50 (concentration killing 50% of cells) (Leukemia cell): 23.9 µM
- TGI (Leukemia cell): 5.8 µM
- Activity (HEK293 [7]): 20%
